Source: PubChem BioAssay (several laboratories)
Hits are enriched below; roughly 12% of the tested compounds scored in any of these assays.
Lmaj promast = inhibitors of Leishmania major promastigote growth; inhibition, % at 10 µM; 200,000 compounds, 9% hits; Leishmania major promastigotes, resazurin fluorescence viability; AID 1063;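 further: promastigotes grown with compound for 44 hours at 28 °C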
PKD1 kinase inh = inhibitors of human PKD1 kinase. PKD1 kinase fluorescence polarization assay. 200,000 compounds, 0.056% hits. AID 797. inhibition, % (concentration not given with the values)
Rad51 HR inh = blocks human Rad51 in homologous recombination. Q06609. hRad51 DNA strand exchange, fluorescence dequenching. inhibition, % at 10 µM. 200,000 compounds, 0.085% hits;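 active means inhibition above 40% at the single screening dose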
Target sequence (Q06609 whole entry, looked up): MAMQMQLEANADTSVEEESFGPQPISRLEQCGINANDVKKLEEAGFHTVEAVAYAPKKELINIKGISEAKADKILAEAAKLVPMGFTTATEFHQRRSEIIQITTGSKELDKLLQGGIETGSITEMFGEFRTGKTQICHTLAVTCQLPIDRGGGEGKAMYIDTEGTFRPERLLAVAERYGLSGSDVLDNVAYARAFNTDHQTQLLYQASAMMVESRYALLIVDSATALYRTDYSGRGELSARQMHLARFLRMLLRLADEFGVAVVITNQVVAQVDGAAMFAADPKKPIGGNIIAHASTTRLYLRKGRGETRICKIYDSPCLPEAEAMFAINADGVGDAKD
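material = hRad51 filaments on single-stranded DNA | reagent = Donor/quencher-labelled 47-bp dsDNA substrate | compound = 10 µM final, single point | schedule = strand-exchange reaction 15 min at room temperature | measured by = fluorescein emission 520 nm, excitation 485 nm | read-out basis = % inhibition versus plate control and blank means | benchmarks = plate controls and plate blanks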
CHOP inhibitor = inhibitors of CHOP induction in ER stress response. CHO-K1 CHOP-promoter luciferase, tunicamycin-induced, 15-18 h. inhibition, % at 10 µM. 220,000 compounds, 3.8% hits;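 active means compounds that reduced the stress-induced luciferase reporter signal by more than about 70% of percent inhibition, limit read from the data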
Wee1 degr inh = inhibitors of human Wee1 degradation; HeLa Luc-Wee1K328M stability, luciferase luminescence; 100% = proteasome inhibitor MG132 effect; 220,000 compounds, 1.2% hits; P30291; reporter increase, % at 5 µM;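 active means activation above the mean of all tested compounds plus 3 SD, set per screening run, cut at about 8.8% in these data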;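 further: cells exposed to compound for 20 h before luminescence read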
Arbovirus anti = blocks arbovirus infection | arbovirus infection cell-based antiviral screen | inhibition, % at 10 µM | 200,000 compounds, 0.37% hits | AID 1251; in the data active means inhibition above about 30%
Of the large screens only hits and unclear results are named; the others gave an inactive call. Unless noted, no stated cut-off is given here; in the data, active means inhibition above about 50%; inactive means the rest.

O=C(CCCCn1c(=O)c2ccccc2n(Cc2ccccc2F)c1=O)NC1CCN(Cc2ccccc2)CC1	Lmaj promast 72, CHOP inhibitor 79
COc1ccccc1CNC(=O)c1ccc(N2CCOCC2)c([N+](=O)[O-])c1	none
CCCCC(O)(CCN1CCOCC1)c1ccc(Cl)cc1 (stereo unspecified)	Lmaj promast 76.3
CCNc1nc(SCC(=O)OC)nc(N(C)C)n1	none
CCCCCn1c(N2CCN(Cc3ccccc3)CC2)nc2c1c(=O)[nH]c(=O)n2C	Lmaj promast 100
CCC(=O)N/N=C/c1ccc(OS(=O)(=O)c2ccccc2)cc1	Lmaj promast 57
Cc1ccc(N(C)C(=O)N2CCN(S(=O)(=O)c3c(C)cc(C)cc3C)CC2)cc1	Lmaj promast 97.6
O=C(NCCCN1CCOCC1)c1csc2c1CCCC2	Lmaj promast 85.2
COc1ccc(NC(=O)c2cccnc2Nc2ccc(OC)cc2)cc1	Lmaj promast 76
O=C(Cc1cccs1)N=Nc1c(O)[nH]c2ccccc12	none (no result: Lmaj promast, PKD1 kinase inh, Arbovirus anti)
O=C(c1cccc([N+](=O)[O-])c1)N1CCCN(C(=O)c2cccc([N+](=O)[O-])c2)CC1	none (no result: Rad51 HR inh)
Cc1cc(C(=O)CSc2nn3c(=O)c(C(C)(C)C)nnc3s2)c(C)n1C	none
COc1ccc(N2CCN(C(CNC(=O)c3ccc4c(c3)OCO4)c3cccnc3)CC2)cc1 (stereo unspecified)	Lmaj promast 90.4
COc1ccc(CCNC(=O)c2c(N)no[n+]2[O-])cc1OC	none
COCC1=C(C(=O)OC)C(c2cccs2)n2ncnc2N1 (stereo unspecified)	none (no result: Lmaj promast, PKD1 kinase inh, Arbovirus anti)
Fc1ccc(C(OCCCc2cnc[nH]2)c2ccc(F)cc2)cc1	none (no result: Lmaj promast, PKD1 kinase inh, Rad51 HR inh, Wee1 degr inh, Arbovirus anti)
Oc1ccccc1-c1cc(-c2ccccc2)no1	none
CCn1c(NCc2cc(Br)ccc2NS(=O)(=O)c2ccc(C)cc2)nc2ccccc21	Lmaj promast 100
Cn1cccc1Cc1nnc(SCC(=O)Nc2nc3ccccc3s2)n1CCc1ccccc1	CHOP inhibitor 95
CC(C)C(=O)NC(c1cccs1)c1cc([N+](=O)[O-])c2cccnc2c1O (stereo unspecified)	none
COc1ccc(N(C(C)=O)S(=O)(=O)c2cccc3cccnc23)cc1	Lmaj promast 54.1
CC(C)N1CCC(N2CCN(CC#Cc3ccccc3)CC2CCO)CC1 (stereo unspecified)	Wee1 degr inh 15.7 (no result: Rad51 HR inh)
CC1CC(CCC(=O)NC(=S)Nc2ccc(S(N)(=O)=O)cc2)C(=O)O1 (stereo unspecified)	none
CC(=O)c1c(OC(=O)c2ccccc2)c2ccccc2n1C	CHOP inhibitor 70
CC(=O)N(c1cccc(Cl)c1)c1nc(C)cc(C)c1C#N	none (no result: Lmaj promast, PKD1 kinase inh, Arbovirus anti)
COc1ccc(/C=N\NC(=O)c2cccc(Br)c2)c(OC)c1	none
CCCCC(Nc1ncnc2ccccc12)C(=O)O (stereo unspecified)	Rad51 HR inh 73
COc1cccc(-c2nnc(-c3ccccc3NC(=O)c3ccc(C(C)(C)C)cc3)o2)c1	none (no result: Lmaj promast, PKD1 kinase inh, Arbovirus anti)
NC(=O)CCCc1nc(-c2ccccc2Cl)no1	Wee1 degr inh 10.3
CCC1(C)N=C(c2ccc3c(c2)OCO3)CC(c2ccccc2O)N1 (stereo unspecified)	Lmaj promast 95.3
CC(C1CC1)N(Cc1ccccc1)C(=S)Nc1cccc(C(F)(F)F)c1 (stereo unspecified)	Lmaj promast 88, CHOP inhibitor 75
O=C(c1cnsn1)N1CCC(CO)(Cc2ccc(Cl)cc2)CC1	none
c1coc(-c2nc3c4c5c(sc4ncn3n2)CCCC5)c1	CHOP inhibitor 79
Cc1cc(C)c(S(=O)(=O)/N=C2/C=C(Sc3ncn[nH]3)C(=O)c3ccccc32)cc1C	Lmaj promast 100, CHOP inhibitor 109
Cc1cc(N2CCN(S(=O)(=O)c3ccc(Cl)cc3)CC2)c2ccccc2n1	Arbovirus anti 36
Cn1c(SCC(=O)n2c3c(c4ccccc42)CCCC3)nnc1-c1ccccc1	none
Cc1cc(Oc2nc3c(C)cccn3c(=O)c2/C=C(\C#N)S(=O)(=O)c2ccccc2)ccc1Cl	Lmaj promast 54
CCOC(=O)N1CCN(Cc2nc(N)nc(Nc3ccc(Oc4ccccc4)cc3)n2)CC1	CHOP inhibitor 74
COc1ccc(/C(N)=N/OC(=O)CN(C)S(=O)(=O)c2ccc(C)cc2)cc1	none (no result: Rad51 HR inh)
COc1ccccc1C(O)(c1ccccc1)C(CN1CCOCC1)c1ccccc1 (stereo unspecified)	none
Clc1cccc(/C=N/Nc2nc(Cl)nc3ccccc23)c1	none
O=C1C=C(NNC(=O)c2ccccc2Br)CCC1	none
CCCCCCOc1ccc(C(CC(N)=O)C(=O)O)cc1 (stereo unspecified)	none
